Casp6 inh = caspase-6 (human) enzyme inhibition | purified caspase-6, Z-VEID-R110 cleavage fluorescence | inhibition, % at 12.5 µM | 350,000 compounds, 0.53% hits | AID 686996;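 active = mean inhibition across replicates at least about 35%, with every replicate also reaching that limit, limit read from the data; inconclusive = only one of the two criteria met; inactive = neither criterion met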
Xi reactivation = reactivates the inactive X chromosome in mouse fibroblasts; 360,000 compounds, 0.055% hits; XiGFP mouse fibroblasts, % GFP-positive cells imaging, 3 d; cells co-treated with 5-aza-dC sensitizer; scaled so ellipticine positive control = 100%; activation, % at 7.58 µM; AID 743238;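 active = mean normalized replicate activation at least 10% and every replicate at or above 10%; inconclusive = only one of the two criteria met; inactive = mean below 10% and not all replicates reach 10%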
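Material: XiGFP fibroblasts, SV40-immortalized. Buffer or medium: DMEM plus 5-aza-dC sensitizer. Compound: single concentration per compound, delivered by pin transfer. Times: 3 days compound exposure. Controls: ellipticine 6 µM.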
S100A4 MyoIIA = inhibitors of human S100A4 binding to myosin IIA peptide; P26447; S100A4/TAMRA-MyoIIA peptide fluorescence polarization; inhibition, % at 10.7 µM; 360,000 compounds, 0.14% hits;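 active = mean inhibition of at least 70% across replicates, with every replicate also reaching that level; inconclusive = mean inhibition reaches 70% but some replicates fall short; inactive = mean inhibition below 70%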
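Test system – S100A4 monomer (human) · Compound – single-point compound testing · Schedule – 5 min incubation before reading · Probe or stimulus – TAMRA-labelled myosin IIA heavy-chain peptide probe, 5 nM · Benchmarks – neutral control DMSO, positive control TFP · Medium – Calcium-containing HEPES buffer, pH 7.2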
MLL AF4-AF9 inh = inhibitors of human MLL-AF4/AF9 interaction; P42568; AlphaScreen, biotin-AF4 peptide binding to FLAG-AF9; inhibition, % at 10 µM; 350,000 compounds, 0.47% hits; AID 651704;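 active = every replicate reaching a set inhibition limit, whatever the replicate mean, cut at about 25% in these data; inconclusive = mean inhibition reaches that limit but some replicates miss it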
Target sequence (P42568 whole entry, looked up): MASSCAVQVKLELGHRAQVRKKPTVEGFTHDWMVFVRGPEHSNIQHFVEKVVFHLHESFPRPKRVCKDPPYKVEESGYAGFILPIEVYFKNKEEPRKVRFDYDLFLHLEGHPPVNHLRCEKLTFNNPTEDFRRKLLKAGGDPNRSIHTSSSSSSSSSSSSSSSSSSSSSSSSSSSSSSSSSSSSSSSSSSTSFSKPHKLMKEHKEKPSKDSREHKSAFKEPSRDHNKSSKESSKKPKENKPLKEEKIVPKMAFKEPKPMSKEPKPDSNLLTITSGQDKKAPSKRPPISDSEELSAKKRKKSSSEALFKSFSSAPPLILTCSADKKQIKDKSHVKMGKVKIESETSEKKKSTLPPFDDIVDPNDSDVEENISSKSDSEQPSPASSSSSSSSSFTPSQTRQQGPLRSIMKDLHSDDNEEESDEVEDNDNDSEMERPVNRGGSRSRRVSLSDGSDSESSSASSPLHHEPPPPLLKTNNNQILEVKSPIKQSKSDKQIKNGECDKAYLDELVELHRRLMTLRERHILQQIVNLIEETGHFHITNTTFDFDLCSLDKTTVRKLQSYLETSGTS
RAD54 inh = RAD54 (human) branch migration inhibition; Q92698; RAD54 Holliday junction branch migration, FAM/BHQ fluorescence; inhibition, % at 10.4 µM; 360,000 compounds, 0.14% hits; AID 602329;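 active = mean normalized replicate activity at least 40 and at least half of replicates scoring 40 or more; inconclusive = only one of the two criteria met; inactive = mean below 40 and under half of replicates reaching 40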;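 also: inhibitors cause a drop in the FAM fluorescence signal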
RAD52 inh = blocks human RAD52 DNA annealing. P43351. recombinant RAD52 DNA annealing, FRET fluorescence. inhibition, % at 18.7 µM. 360,000 compounds, 0.46% hits;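 active = every replicate showing at least 50% inhibition; inconclusive = mean inhibition at least 50% but not in every replicate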
Hits are given with their value. A selection: hits, their analogues and other compounds. The true share with any hit is near 1.3%.

`C[C@@H]1CN([C@@H](C)CO)C(=O)c2cccc(NC(=O)NC3CCCCC3)c2O[C@H]1CN(C)CC1CCCCC1` gave Casp6 inh inactive, Xi reactivation inactive, S100A4 MyoIIA inactive, MLL AF4-AF9 inh inactive, RAD54 inh inactive and RAD52 inh inactive.
COc1ccc(C(=O)c2sc3nc(C)cc(-c4cccs4)c3c2N)cc1 was read as Casp6 inh inactive, Xi reactivation inconclusive, S100A4 MyoIIA inactive, MLL AF4-AF9 inh inactive and RAD52 inh inactive.
Screening Cc1ccc(-c2csc(=Nc3cccnc3)n2CCCn2ccnc2)cc1C returned Casp6 inh inactive, Xi reactivation inactive, S100A4 MyoIIA inactive, MLL AF4-AF9 inh 36.6 and RAD52 inh inactive.
`CCN(CC)c1ccc2cc(-c3nnc(-c4ccccc4)o3)c(=O)oc2c1` gave RAD54 inh inactive.
`O=C(C1CC1)N1C[C@H]2[C@@H](c3ccccc31)[C@H](CO)N2C(=O)Cc1ccccn1` gave Casp6 inh inactive, Xi reactivation inactive, S100A4 MyoIIA inactive, MLL AF4-AF9 inh inactive, RAD54 inh inactive and RAD52 inh inactive.
N#Cc1ccc(NC(=S)/N=C(\N)c2ccccc2)cc1 was read as Casp6 inh inactive, Xi reactivation inactive, S100A4 MyoIIA inactive, MLL AF4-AF9 inh inactive, RAD54 inh inactive and RAD52 inh inactive.
For CCOC(=O)C1CCCN(S(=O)(=O)c2nc3nc(C)cc(C)n3n2)C1 (stereo not given) the results were Casp6 inh 37, Xi reactivation inactive, S100A4 MyoIIA inactive, MLL AF4-AF9 inh inactive, RAD54 inh inactive and RAD52 inh inactive.
CN(C)CC#Cc1ccc([C@@H]2[C@H](CO)N3CCCCN(C(=O)CN(C)C)C[C@@H]23)cc1 was read as Casp6 inh inactive, Xi reactivation inactive, S100A4 MyoIIA inactive, MLL AF4-AF9 inh inactive, RAD54 inh inactive and RAD52 inh 87.8.
For N#Cc1cc2ccc(N3CCOCC3)cc2cc1C#N the results were Casp6 inh 64, S100A4 MyoIIA inactive, MLL AF4-AF9 inh inactive, RAD54 inh inactive and RAD52 inh inactive.
Screening COc1ccc(CC(N)c2csc(NC(=O)Nc3cc(OC)ccc3OC)n2)cc1 (stereo not given) returned Casp6 inh inactive, Xi reactivation inactive, S100A4 MyoIIA inactive, MLL AF4-AF9 inh 30.6, RAD54 inh inactive and RAD52 inh inactive.
O=C(CN1CCOCC1)N[C@H]1CC[C@H](CCNC(=O)C2CCC2)O[C@H]1CO was read as Casp6 inh inactive, Xi reactivation inactive, S100A4 MyoIIA inactive, MLL AF4-AF9 inh 43.3, RAD54 inh inactive and RAD52 inh inactive.
For C[C@H]1CN([C@@H](C)CO)C(=O)c2cc(C#CCC3CCCC3)cnc2O[C@H]1CN(C)Cc1ccccn1 the results were Casp6 inh inactive, Xi reactivation inactive, S100A4 MyoIIA inactive, MLL AF4-AF9 inh inactive, RAD54 inh inactive and RAD52 inh inactive.
For COc1ccc(S(=O)(=O)Nc2ccc3c(c2)C(=O)N([C@H](C)CO)C[C@H](C)[C@@H](CN(C)S(=O)(=O)c2ccccc2)OCCCC[C@H](C)O3)cc1 the results were Casp6 inh inactive, Xi reactivation inactive, S100A4 MyoIIA inactive, MLL AF4-AF9 inh inactive and RAD52 inh inactive.
For CN(C)CC(=O)Nc1ccc2c(c1)[C@H]1C[C@H](CC(=O)NCc3ccc(-c4ccccc4)cc3)O[C@H](CO)[C@H]1O2 the results were Casp6 inh inactive, Xi reactivation inactive, S100A4 MyoIIA inactive, MLL AF4-AF9 inh inactive, RAD54 inh inactive and RAD52 inh 61.5.
C/C=C/c1ccc([C@@H]2[C@H](CO)N(C(=O)C3CCCC3)C23CN(S(C)(=O)=O)C3)cc1 was read as Casp6 inh 57.7, Xi reactivation inactive, S100A4 MyoIIA inactive, MLL AF4-AF9 inh inactive and RAD52 inh inactive.
CC(=O)N(C)C[C@H]1Oc2cc(C#Cc3ccccc3)ccc2S(=O)(=O)N([C@H](C)CO)C[C@@H]1C was read as Casp6 inh inactive, Xi reactivation inactive, S100A4 MyoIIA inactive, MLL AF4-AF9 inh inactive, RAD54 inh inactive and RAD52 inh inactive.
`COc1cc2[nH]c(=S)nc(NC3CCCCCC3)c2cc1OC` gave Casp6 inh inactive, Xi reactivation inactive, S100A4 MyoIIA inactive, MLL AF4-AF9 inh inactive and RAD52 inh 58.
CC(C)(C)Nc1scc(-c2ccccc2)[n+]1-c1ccccc1 was read as Casp6 inh inactive, Xi reactivation inactive, S100A4 MyoIIA inactive, MLL AF4-AF9 inh 28 and RAD52 inh inactive.
Fc1ccc2cnc(CCO[C@H]3CCCCO3)cc2c1 was read as Casp6 inh inactive, Xi reactivation inactive, S100A4 MyoIIA inactive, MLL AF4-AF9 inh 49, RAD54 inh inactive and RAD52 inh inactive.
